The source made the active and inactive calls. The calls are words filed in the database; no cut-off is given here.
Legend:
[1] = tested on: HepG2; assay: Cytotoxicity against human HepG2 cells assessed as reduction in cell viability at 200 uM after 24 hrs by MTS assay; type: functional, cell-based
Summary of the method: (§1)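 Single-concentration screen: exponentially growing HepG2 or MCF-7 cells were exposed to compounds for 24 h, and viability was read by MTS relative to control. DMSO (0.5%) was the solvent control; etoposide was the positive control.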

[2] = tested on: MCF7; assay: Cytotoxicity against human MCF7 cells assessed as reduction in cell viability at 200 uM after 24 hrs by MTS assay; type: functional, cell-based; summary of the method: as §1
[3] = molecular target: T1, DNA topoisomerase 2-alpha (Homo sapiens, UniProt P11388); assay: Inhibition of human topoisomerase 2alpha using supercoiled pNO1 plasmid as substrate after 30 mins by HTS assay
T1 sequence (P11388 whole entry): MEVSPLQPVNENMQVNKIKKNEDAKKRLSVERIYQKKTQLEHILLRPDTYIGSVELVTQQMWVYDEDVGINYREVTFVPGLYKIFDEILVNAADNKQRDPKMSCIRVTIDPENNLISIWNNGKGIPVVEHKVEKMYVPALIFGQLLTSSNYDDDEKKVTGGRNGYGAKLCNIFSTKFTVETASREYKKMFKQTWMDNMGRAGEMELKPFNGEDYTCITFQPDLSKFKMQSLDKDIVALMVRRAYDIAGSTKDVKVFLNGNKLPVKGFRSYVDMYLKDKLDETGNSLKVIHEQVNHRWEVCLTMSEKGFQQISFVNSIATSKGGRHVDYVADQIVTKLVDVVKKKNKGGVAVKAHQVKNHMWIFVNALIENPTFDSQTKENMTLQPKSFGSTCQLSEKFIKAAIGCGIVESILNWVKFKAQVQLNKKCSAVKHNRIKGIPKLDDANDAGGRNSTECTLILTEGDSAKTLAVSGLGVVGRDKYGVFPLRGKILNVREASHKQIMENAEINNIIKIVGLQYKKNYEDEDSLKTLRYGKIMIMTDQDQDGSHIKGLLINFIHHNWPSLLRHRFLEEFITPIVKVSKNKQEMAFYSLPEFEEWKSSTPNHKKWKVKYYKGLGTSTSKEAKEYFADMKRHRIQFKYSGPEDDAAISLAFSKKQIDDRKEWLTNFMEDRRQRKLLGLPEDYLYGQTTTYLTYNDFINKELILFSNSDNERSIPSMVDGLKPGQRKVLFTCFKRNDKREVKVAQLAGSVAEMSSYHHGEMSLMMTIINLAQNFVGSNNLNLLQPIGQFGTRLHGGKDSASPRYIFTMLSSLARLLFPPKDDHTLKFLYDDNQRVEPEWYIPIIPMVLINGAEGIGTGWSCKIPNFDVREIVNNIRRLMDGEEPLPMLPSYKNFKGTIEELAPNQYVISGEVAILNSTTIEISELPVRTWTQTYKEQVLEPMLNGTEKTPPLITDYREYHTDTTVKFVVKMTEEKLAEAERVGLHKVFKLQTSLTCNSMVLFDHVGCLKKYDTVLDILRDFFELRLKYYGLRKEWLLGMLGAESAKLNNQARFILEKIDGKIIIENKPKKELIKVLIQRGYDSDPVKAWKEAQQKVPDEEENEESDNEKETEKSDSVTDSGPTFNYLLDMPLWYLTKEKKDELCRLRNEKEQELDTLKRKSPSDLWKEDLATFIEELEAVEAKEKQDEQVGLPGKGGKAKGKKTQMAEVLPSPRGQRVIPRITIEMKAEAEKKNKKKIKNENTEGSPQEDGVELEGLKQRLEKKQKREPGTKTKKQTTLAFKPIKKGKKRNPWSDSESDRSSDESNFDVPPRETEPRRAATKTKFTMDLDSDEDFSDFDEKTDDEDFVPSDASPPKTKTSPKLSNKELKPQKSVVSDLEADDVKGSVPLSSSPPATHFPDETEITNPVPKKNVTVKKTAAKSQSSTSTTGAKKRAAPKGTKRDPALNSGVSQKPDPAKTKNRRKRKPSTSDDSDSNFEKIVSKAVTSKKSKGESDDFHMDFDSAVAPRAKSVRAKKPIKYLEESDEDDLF

[4] = molecular target: T1, DNA topoisomerase 2-alpha; assay: Inhibition of human topoisomerase-2alpha mediated decatenation at 125 uM using kinetoplast DNA as substrate after 30 mins in presence of ATP by ethidium bromide staining-based gel electrophoresis method relative to control; parameters: scale not given: the % may be the effect or the level left
[5] = molecular target: T1, DNA topoisomerase 2-alpha; assay: Inhibition of human topoisomerase-2alpha mediated decatenation at 500 uM using kinetoplast DNA as substrate after 30 mins in presence of ATP by ethidium bromide staining-based gel electrophoresis method relative to control; parameters: scale not given: the % may be the effect or the level left
[6] = molecular target: DNA topoisomerase 2-beta (Homo sapiens) (UniProt Q02880); assay: (§2) Inhibition of human topoisomerase-2beta mediated decatenation at […] using kinetoplast DNA as substrate after 30 mins in presence of ATP by ethidium bromide staining-based gel electrophoresis method relative to control; parameters: scale not given: the % may be the effect or the level left
Sequence of DNA topoisomerase 2-beta (Homo sapiens) (Q02880 whole entry): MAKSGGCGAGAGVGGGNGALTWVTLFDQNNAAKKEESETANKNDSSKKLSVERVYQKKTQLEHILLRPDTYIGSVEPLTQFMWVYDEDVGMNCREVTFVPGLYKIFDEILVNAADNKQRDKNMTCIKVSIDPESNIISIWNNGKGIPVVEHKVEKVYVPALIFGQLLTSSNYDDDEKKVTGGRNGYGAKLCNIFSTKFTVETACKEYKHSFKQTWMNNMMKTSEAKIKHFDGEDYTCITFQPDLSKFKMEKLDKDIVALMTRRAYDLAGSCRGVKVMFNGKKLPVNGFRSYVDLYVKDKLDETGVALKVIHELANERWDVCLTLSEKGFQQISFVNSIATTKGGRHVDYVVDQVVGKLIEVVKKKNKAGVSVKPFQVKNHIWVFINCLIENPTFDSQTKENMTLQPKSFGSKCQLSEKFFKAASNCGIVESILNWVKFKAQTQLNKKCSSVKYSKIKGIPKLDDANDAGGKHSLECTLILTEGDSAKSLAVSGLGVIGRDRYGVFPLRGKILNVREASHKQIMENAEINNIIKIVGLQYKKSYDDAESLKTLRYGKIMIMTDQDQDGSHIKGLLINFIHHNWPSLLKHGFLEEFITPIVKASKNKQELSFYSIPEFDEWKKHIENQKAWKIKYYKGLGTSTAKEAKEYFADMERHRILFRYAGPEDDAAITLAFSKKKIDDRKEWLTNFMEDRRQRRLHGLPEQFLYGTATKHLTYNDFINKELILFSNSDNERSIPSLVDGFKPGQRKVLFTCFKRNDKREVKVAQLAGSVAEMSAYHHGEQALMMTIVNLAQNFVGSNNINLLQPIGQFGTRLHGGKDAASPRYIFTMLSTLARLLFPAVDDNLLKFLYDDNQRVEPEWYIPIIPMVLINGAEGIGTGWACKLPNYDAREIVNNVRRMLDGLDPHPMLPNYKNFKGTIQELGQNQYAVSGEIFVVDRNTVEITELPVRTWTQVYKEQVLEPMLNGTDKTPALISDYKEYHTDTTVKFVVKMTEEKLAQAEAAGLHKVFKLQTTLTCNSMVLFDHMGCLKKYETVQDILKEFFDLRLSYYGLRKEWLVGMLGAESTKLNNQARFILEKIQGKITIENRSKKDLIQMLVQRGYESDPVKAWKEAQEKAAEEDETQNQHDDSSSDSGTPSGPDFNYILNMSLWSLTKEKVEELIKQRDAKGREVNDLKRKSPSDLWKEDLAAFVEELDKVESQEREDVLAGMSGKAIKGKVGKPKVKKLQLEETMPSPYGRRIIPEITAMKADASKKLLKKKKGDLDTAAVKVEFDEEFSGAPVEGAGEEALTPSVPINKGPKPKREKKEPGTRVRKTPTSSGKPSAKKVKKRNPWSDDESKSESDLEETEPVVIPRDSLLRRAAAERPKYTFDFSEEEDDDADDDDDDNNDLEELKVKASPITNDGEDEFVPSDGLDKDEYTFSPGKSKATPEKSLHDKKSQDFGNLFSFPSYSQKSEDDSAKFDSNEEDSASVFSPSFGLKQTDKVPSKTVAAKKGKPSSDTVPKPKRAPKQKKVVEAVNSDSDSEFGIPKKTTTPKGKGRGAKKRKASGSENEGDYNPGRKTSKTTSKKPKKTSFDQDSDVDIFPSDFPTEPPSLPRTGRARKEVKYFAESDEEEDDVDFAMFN

[7] = molecular target: DNA topoisomerase 2-beta (Homo sapiens) (UniProt Q02880); assay: as §2; parameters: scale not given: the % may be the effect or the level left; remark: listed apart in the source
[8] = molecular target: DNA topoisomerase 2-beta (Homo sapiens) (UniProt Q02880); assay: Inhibition of human topoisomerase-2beta mediated decatenation at 125 uM using kinetoplast DNA as substrate after 30 mins in presence of ATP by ethidium bromide staining-based gel electrophoresis method relative to control; parameters: scale not given: the % may be the effect or the level left
Summary of the method: (§3)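 One U of human topo IIα or IIβ with 200 ng kDNA, 30 min at 37 °C in 50 mM Tris-HCl pH 7.5, 125 mM NaCl, 10 mM MgCl2, 5 mM DTT, 0.5 mM EDTA, 0.1 mg/ml BSA, 1 mM ATP. Compounds (3.9–500 µM, 1% DMSO final) were added before the enzyme. Reactions were stopped with chloroform/isoamyl alcohol, run on a 1% TAE gel and stained with EtBr; inhibition came from band densitometry, in duplicate.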

[9] = molecular target: DNA topoisomerase 2-beta (Homo sapiens) (UniProt Q02880); assay: Inhibition of human topoisomerase-2beta mediated decatenation at 500 uM using kinetoplast DNA as substrate after 30 mins in presence of ATP by ethidium bromide staining-based gel electrophoresis method relative to control; parameters: scale not given: the % may be the effect or the level left; summary of the method: as §3
[10] = molecular target: T1, DNA topoisomerase 2-alpha; assay: (§4) Poison activity at human topoisomerase-2alpha assessed as linear DNA formation at […] using supercoiled pBR322 DNA as substrate after 60 mins by ethidium bromide staining based agarose gel electrophoresis method (reference value: […]); settings: 1 h
[11] = molecular target: T1, DNA topoisomerase 2-alpha; assay: as §4; settings: 1 h; remark: listed apart in the source
[12] = molecular target: T1, DNA topoisomerase 2-alpha; assay: Poison activity at human topoisomerase-2alpha assessed as linear DNA formation at 125 uM using supercoiled pBR322 DNA as substrate after 60 mins by ethidium bromide staining based agarose gel electrophoresis method (reference value: […]); settings: 1 h
[13] = molecular target: T1, DNA topoisomerase 2-alpha; assay: Poison activity at human topoisomerase-2alpha assessed as linear DNA formation at 500 uM using supercoiled pBR322 DNA as substrate after 60 mins by ethidium bromide staining based agarose gel electrophoresis method (reference value: […]); settings: 1 h
[14] = molecular target: T1, DNA topoisomerase 2-alpha; assay: Poison activity at human topoisomerase-2alpha assessed as linear DNA formation at 50 uM using supercoiled pBR322 DNA as substrate after 60 mins by ethidium bromide staining based agarose gel electrophoresis method (reference value: 1.77 %); settings: 1 h
[15] = tested on: HepG2; assay: Cytotoxicity against human HepG2 cells assessed as reduction in cell viability after 24 hrs by MTT assay; type: functional, cell-based; settings: HepG2, 24 h
[16] = molecular target: T1, DNA topoisomerase 2-alpha; assay: Poison activity at human topoisomerase-2alpha assessed as linear DNA formation using supercoiled pBR322 DNA as substrate after 60 mins by ethidium bromide staining based agarose gel electrophoresis method; settings: 1 h

Row | Structure (SMILES) | Activity [1] | Activity [2] | further results
1 | NC(=O)c1cccc(CSc2nc(SCc3cccc(Cl)c3)[nH]c(=O)n2)c1 | inactive | inactive | 
2 | O=c1nc(SCc2ccc3nonc3c2)nc(SCc2ccccc2F)[nH]1 | inactive | inactive | 
3 | O=C(O)c1cccc(CSc2nc(SCc3cccc(Cl)c3)[nH]c(=O)n2)c1 | inactive | inactive | 
4 | O=c1nc(SCc2cc(F)cc(C(F)(F)F)c2)nc(SCc2ccc(Cl)cc2)[nH]1 | inactive | inactive | 
5 | NC(=O)c1cccc(CSc2nc(SCc3ccccc3F)[nH]c(=O)n2)c1 | inactive | inactive | 
6 | O=c1nc(SCc2ccccc2)nc(SCc2cccc(Cl)c2)[nH]1 |  |  | IC50 [3]: 57.6 µM
7 | CC(C(=O)O)c1ccc(CSc2nc(SCc3ccc(Cl)cc3)[nH]c(=O)n2)cc1 (centres undefined) | inactive | inactive | 
8 | COc1cc([C@@H]2c3cc4c(cc3[C@@H](O[C@@H]3O[C@@H]5CO[C@@H](C)O[C@H]5[C@H](O)[C@H]3O)[C@H]3COC(=O)[C@H]23)OCO4)cc(OC)c1O [ETOPOSIDE] |  |  | Activity [4]: 4.09%; Activity [5]: 2.27%; Activity [6]: 100%; Activity [7]: 93.4%; Activity [8]: 23.9%; Activity [9]: 14.7%; Activity [10]: 13.72%; Activity [11]: 25.79%; Activity [12]: 34.79%; Activity [13]: 39.98%; Activity [14]: 35.56%; EC50 [15]: 60.5 to 93.4 µM; Activity [16]: Dose-dependent effect
9 | O=c1nc(SCc2c(F)cccc2F)nc(SCc2ccccc2F)[nH]1 | inactive | inactive | 
10 | O=C(O)c1cccc(CSc2nc(SCc3ccccc3F)[nH]c(=O)n2)c1 | inactive | inactive | 
11 | O=c1nc(SCc2cc(F)cc(C(F)(F)F)c2)nc(SCc2ccccc2F)[nH]1 | inactive | inactive | Activity [6]: 99.4%; Activity [7]: 12.5%; Activity [8]: 0%; Activity [9]: 0%
12 | CC(C)c1ccc(CSc2nc(SCc3ccc(Cl)cc3)[nH]c(=O)n2)cc1 | inactive | inactive | 
13 | O=c1nc(SCc2cccc(O)c2)nc(SCc2cccc(Cl)c2)[nH]1 | inactive | inactive | 
14 | O=c1nc(SCc2ccc(CO)cc2)nc(SCc2ccc(Cl)cc2)[nH]1 | inactive | inactive | 
15 | CC(C(=O)O)c1ccc(CSc2nc(SCc3ccccc3F)[nH]c(=O)n2)cc1 (centres undefined) | inactive | inactive | 
16 | O=c1nc(SCc2cccc(O)c2)nc(SCc2ccc(Cl)cc2)[nH]1 | inactive | inactive | 
17 | O=c1nc(SCc2c(F)cccc2F)nc(SCc2cccc(Cl)c2)[nH]1 | inactive | inactive | 
18 | NC(=O)c1cccc(CSc2nc(SCc3ccc(Cl)cc3)[nH]c(=O)n2)c1 | inactive | inactive | 
19 | O=c1nc(SCc2cc(F)c(F)cc2F)nc(SCc2ccc(Cl)cc2)[nH]1 | inactive | inactive | 
20 | O=c1nc(SCc2ccc(C(F)(F)F)cc2)nc(SCc2ccccc2F)[nH]1 |  |  | Activity [6]: 98.2%; Activity [7]: 0%; Activity [8]: 0%; Activity [9]: 0%
21 | O=c1nc(SCc2ccc(CO)cc2)nc(SCc2cccc(Cl)c2)[nH]1 | inactive | inactive | 
22 | O=c1nc(SCc2ccc(CO)cc2)nc(SCc2ccccc2F)[nH]1 | inactive | inactive | 
23 | O=C(O)c1cccc(CSc2nc(SCc3ccc(Cl)cc3)[nH]c(=O)n2)c1 | inactive | inactive | 
24 | O=c1nc(SCc2ccc3nonc3c2)nc(SCc2cccc(Cl)c2)[nH]1 | inactive | inactive | 
25 | O=c1nc(SCc2c(F)cccc2F)nc(SCc2ccc(Cl)cc2)[nH]1 | inactive | inactive | 
26 | O=c1nc(SCc2cc(F)cc(C(F)(F)F)c2)nc(SCc2cccc(Cl)c2)[nH]1 |  |  | Activity [6]: 91.8%; Activity [7]: 0%; Activity [8]: 0%; Activity [9]: 0%
27 | CC(C(=O)O)c1ccc(CSc2nc(SCc3cccc(Cl)c3)[nH]c(=O)n2)cc1 (centres undefined) | inactive | inactive | 
28 | O=c1nc(SCc2cccc(O)c2)nc(SCc2ccccc2F)[nH]1 | inactive | inactive | 
